# Measured values: paper PMC7187372 (Journal of Clinical Pharmacology, 2019)
# Columns and labels:
# Ketoconazole = type: in vivo, human; conditions: glasdegib 200-mg single dose, ketoconazole 400 mg daily, healthy subjects
# [1] = Simulation of steady-state exposure; design: species or system human
# [2] = healthy subjects; cited from earlier work
# [3] = Population pharmacokinetic analysis; type: in vivo, human
# Outline: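 Single-dose intensive plasma sampling to 120 h (B1371001) or 24 h (B1371002), sparse in B1371003; multiple-dose intensive in all. HPLC–MS/MS assay, LLOQ 0.200 ng/mL. SAEM/IMP estimation; proportional residual error on log concentrations; missing covariates imputed as population median.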
# [4] = cited from earlier work
# [5] = cited from earlier work; remark: listed apart in the source
# [6] = cited from earlier work; remark: listed apart in the source
# [7] = cited from earlier work; remark: listed apart in the source
# [8] = cited from earlier work; remark: listed apart in the source
# [9] = system: Hedgehog pathway marker glioma‐associated oncogene homolog 1 (GLI1); conditions: plasma exposures at doses ≥100 mg QD; cited from earlier work
# [10] = Healthy volunteer population PK model; type: in vivo, human
# Outline: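 Model built from noncancer subjects in studies B1371010 and B1371014 (n = 49; 1937 plasma concentrations). Structure: 2-compartment, first-order absorption and elimination, allometric body-weight scaling. Estimation by FOCEI. Food entered empirically as a linear covariate on ka. Residual error was proportional across all subjects. Intersubject variability is reported as CV (%).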
# [11] = higher; cited from earlier work
# [12] = bootstrap median, 1000 resampled data sets
# [13] = glasdegib 200-mg single dose, ketoconazole 400 mg daily, healthy subjects
# [14] = healthy volunteer model vs final model, higher
# [15] = healthy volunteer model, n = 49, FOCEI
smiles,measurement,setting,value
"CN1CC[C@@H](NC(=O)Nc2ccc(C#N)cc2)C[C@@H]1c1nc2ccccc2[nH]1 [glasdegib, Glasdegib]",Decrease in CL/F with ketoconazole,Ketoconazole,58%
same,Exposure increase from CL/F reduction,[1]; 10th percentile baseline body weight vs 70 kg,~1.1 fold
same,Simulated fold change in steady-state maximum concentration and area under the curve,[1]; 90th percentile baseline body weight,~0.75
same,Exposure increase from CL/F reduction,[1]; 90th percentile baseline bone marrow blasts,~1.1 fold
same,Increase in area under the curve,[1]; strong CYP3A inhibitors,~1.4 fold
same,Effect of high-fat meal or proton pump inhibitors on PK,[2],not affected in a clinically relevant manner
same,"Residual error, proportional error, Hematologic",[3]; bootstrap median,65.7%
same,"Residual error, proportional error, Solid tumors",[3]; bootstrap median,59.3%
same,CL/F,[3]; [12],6.23 L/h
same,Q/F,[3]; [12],1.58 L/h
same,Vc/F,[3]; [12],3.52 L
same,Vp/F,[3]; [12],296.04 L
same,ka,[3]; [12],0.06 hour^–1
same,θBPBL,[3]; [12],–0.004
same,θCYPmod,[3]; [12],–0.18
same,θCYPstrong,[3]; [12],–0.31
same,θWNCL,[3]; [12],0.41
same,θsolid on Q/F,[3]; [12],–0.69
same,θsolid on Vp/F,[3]; [12],–0.81
same,"Effect of age, sex, race and hepatic function on glasdegib PK parameters",[3]; covariate analysis,not found to be significant covariates
same,"Residual error, proportional error, Hematologic",[3]; final model estimate,65.8%
same,"Residual error, proportional error, Solid tumors",[3]; final model estimate,59.5%
same,Change in CL/F per 1% change in baseline percentage bone marrow blasts,"[3]; from population median 38.2%, CL/F decreases as blasts increase",0.4%
same,Plasma exposures with a strong CYP3A inhibitor,[4],increased
same,Increase in AUC extrapolated to infinity with ketoconazole vs glasdegib alone,[4]; [13],140%
same,Increase in maximum plasma concentration with ketoconazole vs glasdegib alone,[4]; [13],40%
same,Radiolabeled dose recovered in feces (mean),[5]; 100 mg dose,41.7%
same,Radiolabeled dose recovered in urine (mean),[5]; 100 mg dose,48.9%
same,Renal contribution to elimination,[5],around 17%
same,Unchanged glasdegib recovered in feces,[5]; of the 100 mg dose,19.5%
same,Unchanged glasdegib recovered in urine,[5]; of the 100 mg dose,17.2%
same,Plasma exposures with a strong CYP3A4 inducer,[6],decreased
same,Dose proportionality of plasma exposure,"[7]; 5-600 mg QD, single and multiple daily dosing",dose‐proportional increase in plasma exposure
same,Maximum tolerated dose (MTD),"[7]; oral, patients",400 mg QD
same,Absolute oral bioavailability,[8],77.12%
same,Downregulation of GLI1,[9],robust and consistent
same,Intersubject variability CL/F,[10]; healthy volunteer model,19.6% (5.8%)
same,Intersubject variability Vc/F,[10]; healthy volunteer model,11.0% (52.0%)
same,Intersubject variability ka,[10]; healthy volunteer model,53.4% (10.6%)
same,CL/F in healthy subjects relative to patients with cancer,[10]; [14],> 1.6 fold
same,ka in healthy subjects relative to patients with cancer,[10]; [14],over 13 fold
same,"Residual error, proportional error","[10]; healthy volunteer model, all subjects",58.6%
same,CL/F,[10]; [15],10.1 (4.1%) L/h
same,Q/F,[10]; [15],1.92 (11.4%) L/h
same,Vc/F,[10]; [15],112 (4.1%) L
same,Vp/F,[10]; [15],53.5 (6.9%) L
same,ka,[10]; [15],0.79 (8.9%) hour^–1
same,Intersubject variability Q/F,"[10]; healthy volunteer model, FIXED",3.2% FIXED
same,Intersubject variability Vp/F,"[10]; healthy volunteer model, FIXED",3.2% FIXED
"Cc1c(C(=O)Nc2ccc(N3C[C@@H](C)O[C@@H](C)C3)nc2)cccc1-c1ccc(OC(F)(F)F)cc1 [sonidegib, Sonidegib]",Clearance in healthy subjects relative to patients with cancer,[11],3 fold
